In ChEMBL document CHEMBL1671701, “Discovery of potent small-molecule inhibitors of multidrug-resistant Plasmodium falciparum using a novel miniaturized high-throughput luciferase-based assay” (Antimicrob Agents Chemother, 2010):
pIC50: −log10 of the molar value. Structures can show the parent of a compound that is named as a salt.

test system: Plasmodium falciparum; assay: Antiplasmodial activity against multidrug-resistant Plasmodium falciparum TM90C2B by SYBR Green 1-based fluorescence assay; format: functional, organism-based; details: not given
Procedure, shortened: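 Resistant TM90C2B parasites are treated over a dose range and growth is read as SYBR green I fluorescence. IC50 comes from a fit of the log dose-response relationship, as the mean of at least three separate experiments.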

Structure (SMILES) | pIC50
CC(=O)N(C1=C(N(C)C)C(=O)c2ccccc2C1=O)c1cccc(Br)c1 | 7.03
CC(=O)N(C1=C(N2CCOCC2)C(=O)c2ccccc2C1=O)c1ccccc1 | 6.28
CC(=O)N(C1=C(N(C)C)C(=O)c2ccccc2C1=O)c1cccc(F)c1 | 7.13
CC(=O)N(C1=C(N(C)C)C(=O)c2ccccc2C1=O)c1ccc(F)c(F)c1 | 6.96
CC(=O)N(C1=C(N2CCOCC2)C(=O)c2ccccc2C1=O)c1cccc(Cl)c1 | 6.29
O=C1C(O)=C([C@H]2CC[C@H](c3ccc(Cl)cc3)CC2)C(=O)c2ccccc21 [ATOVAQUONE] | 4.92

test system: not listed separately; assay: Cytotoxicity activity against human HAEC cells after 24 hrs; format: cell-based; details: not given

Structure (SMILES) | pIC50
CCNC(=O)N1CCN(CCCC(c2ccc(F)cc2)c2ccc(F)cc2)CC1 [AMPEROZIDE] | 4.08
COc1cccc2c1C(=O)c1c(O)c3c(c(O)c1C2=O)C[C@@](O)(C(=O)CO)C[C@@H]3O[C@H]1C[C@H](N)[C@H](O)[C@H](C)O1 [DOXORUBICIN] | 4.89
c1cc(CN2CCCCC2)cc(OCCCNc2nc3ccccc3s2)c1 [ZOLANTIDINE] | 4.12

test system: Plasmodium falciparum; assay: Antiplasmodial activity against Plasmodium falciparum 3D7 infected in RBCs by firefly luciferase reporter gene assay; format: functional, organism-based; details: not given
Procedure, shortened: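 Sorbitol-synchronised 3D7 expressing firefly luciferase from the HRPII promoter, at 1% late-ring parasitemia and 3% hematocrit in RPMI/albumax II medium. Sixteen 2-fold dilutions from 17 μM to 0.5 nM, 48 h at 37°C under 5% O2/5% CO2/N2. Bright-Glo luminescence is normalised to untreated infected and uninfected-RBC wells. IC50 by four-parameter logistic fit.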

Structure (SMILES) | pIC50
CCNC(=O)N1CCN(CCCC(c2ccc(F)cc2)c2ccc(F)cc2)CC1 [AMPEROZIDE DIHYDROCHLORIDE] | 6.35
CCNC(=O)N1CCN(CCCC(c2ccc(F)cc2)c2ccc(F)cc2)CC1 [AMPEROZIDE HYDROCHLORIDE] | 7.46

same assay, conditions: Plasmodium falciparum, 3D7

Structure (SMILES) | pIC50
O[Si](CCCN1CCCCC1)(c1ccc(F)cc1)C1CCCCC1 (centres undefined) | 8.40
CCCN(CCC)[C@H]1CCc2c(F)ccc(O)c2C1 | 8.30
COc1ccc(CNC2CCN(Cc3ccccc3)CC2)cc1 | 5.89
Clc1ccc(CNC2CCN(Cc3ccccc3)CC2)cc1 | 6.60
NC(=O)CCCCn1ccc(/N=C(\N)NCC(F)(F)F)n1 | 4.74
CN1CCN(CCCC(c2ccc(F)cc2)c2ccc(F)cc2)CC1 | 4.92
Fc1ccc(C(CCCN2CCOCC2)c2ccc(F)cc2)cc1 | 4.74
Oc1ccccc1N1CCCC2CCCCC21 (centres undefined) | 6.39
CN(CCc1ccccc1)c1cc(Br)cc(Br)c1O | 7.44
CC1CCCN(c2cc(Cl)cc(Cl)c2O)C1 (centres undefined) | 6.96
CC1CCCN(c2cccc(Br)c2O)C1 (centres undefined) | 6.89
Oc1c(Cl)cccc1N1CCCCCCC1 | 6.74
CCCCN(C)c1cc(Br)cc(Br)c1O | 6.57
CCCN(CC1CC1)c1cc(OC)cc(Br)c1O | 6.54
CCCN(CC1CC1)c1cc(Cl)cc(Cl)c1O | 6.48
CCCCN(Cc1ccccc1)c1ccccc1O | 6.38
Oc1c(Br)cccc1N1CCCCCCC1 | 6.37
CN(Cc1ccccc1)c1cc(Br)cc(Br)c1O | 6.17
CCCN(CC1CC1)c1cc(Br)cc(Br)c1O | 6.15
COc1ccc(O)c(N2CCCCC2)c1 | 6.10
Oc1c(Cl)cccc1C1=NN=C(c2ccc(F)cc2)C1 | 5.82
Cc1cccc(C2=NN=C(c3ccc(Br)cc3)C2)c1O | 5.33
Oc1c(Cl)cccc1C1=NN=C(c2ccc(Cl)cc2)C1 | 4.82
CCCN1CCC(NCC(c2ccccc2)c2ccccc2)CC1 | 6.31
c1ccc(CCN2CCC(NC3CCCCC3)CC2)cc1 | 6.05
Clc1cccc(CNC2CCN(Cc3ccccc3)CC2)c1 | 5.96
CC(=O)N(C1=C(N(C)C)C(=O)c2ccccc2C1=O)c1cccc(Br)c1 | 7.49

Structure (SMILES) | pIC50
CC(=O)N(C1=C(N2CCOCC2)C(=O)c2ccccc2C1=O)c1ccccc1 | 6.11
CC(=O)N(C1=C(N2CCCCC2)C(=O)c2ccccc2C1=O)C1CCCCC1 | 5.27
O=C(Nc1ccccc1)N1CCN(CCCC(c2ccc(F)cc2)c2ccc(F)cc2)CC1 | 5.14
Fc1ccc(C(CCCN2CCCC2)c2ccc(F)cc2)cc1 | 4.92
Fc1ccc(C(CCCN2CCCCC2)c2ccc(F)cc2)cc1 | 5.22
CCN(CC)CCCC(c1ccc(F)cc1)c1ccc(F)cc1 | 5.24
Cc1ccc(CS(=O)(=O)N2CCN(CCCC(c3ccc(F)cc3)c3ccc(F)cc3)CC2)cc1 | 6.10
O=S(=O)(c1ccccc1)N1CCN(CCCC(c2ccc(F)cc2)c2ccc(F)cc2)CC1 | 5.52
O=C1CCN(CCCC(c2ccc(F)cc2)c2ccc(F)cc2)CC1 | 5.27
C=CC[N+](C)(C)c1ccc(CCC(=O)CCc2ccc([N+](C)(C)CC=C)cc2)cc1 | 6.97
CCCN1CCC(NC(c2ccccc2)c2ccc(Cl)cc2)CC1 (centres undefined) | 5.96
CC(=O)N(C1=C(N2CCCCC2)C(=O)c2ccccc2C1=O)c1cccc(Cl)c1 | 5.37
CC(=O)N(C1=C(N(C)C)C(=O)c2ccccc2C1=O)c1cccc(F)c1 | 7.96
CC(=O)N(C1=C(N(C)C)C(=O)c2ccccc2C1=O)c1ccc(F)c(F)c1 | 7.60
CC(=O)N(C1=C(N2CCOCC2)C(=O)c2ccccc2C1=O)c1cccc(Cl)c1 | 6.10
Fc1ccc(C(CCCN2CCNCC2)c2ccc(F)cc2)cc1 | 5.35
N=C(N)c1ccc(OCCCCCOc2ccc(C(=N)N)cc2)cc1 | 7.38
N/C(=N\C(=O)c1nc(Cl)c(N)nc1N)NCc1ccc(Cl)c(Cl)c1 [3',4' DICHLOROBENZAMIL] | 6.84
CN(C)c1nc(N)c(C(=O)NC(=N)N)nc1Cl [5-(N,N-DIMETHYL)AMILORIDE HYDROCHLORIDE] | 5.96
CCN(c1nc(N)c(C(=O)NC(=N)N)nc1Cl)C(C)C [5-(N-ETHYL-N-ISOPROPYL)AMILORIDE] | 6.08
CC(C)CN(C)c1nc(N)c(C(=O)N=C(N)N)nc1Cl [5-(N-METHYL-N-ISOBUTYL)AMILORIDE] | 6.26
N#CN/C(=N\CCNC(=O)c1ccc(N)cc1)NCCCOc1cccc(CN2CCCCC2)c1 [AMINOPOTENTIDINE] | 4.83
CCCCCC[C@H]1C(=O)O[C@H](C)[C@H](NC(=O)c2cccc(NC=O)c2O)C(=O)O[C@@H](C)[C@@H]1OC(=O)CC(C)C [ANTIMYCIN A] | 5.66
CN1CCc2cccc3c2[C@H]1Cc1ccc(O)c(O)c1-3 [APOMORPHINE HYDROCHLORIDE] | 6.43
C[C@H]1[C@H](OC(=O)CCC(=O)O)O[C@@H]2O[C@@]3(C)CC[C@H]4[C@H](C)CC[C@@H]1[C@@]24OO3 [ARTESUNATE] | 8.48
COc1ccc(CCN2CCC(Nc3nc4ccccc4n3Cc3ccc(F)cc3)CC2)cc1 [ASTEMIZOLE] | 6.60
O=C1C(O)=C([C@H]2CC[C@H](c3ccc(Cl)cc3)CC2)C(=O)c2ccccc21 [ATOVAQUONE] | 9.39

Structure (SMILES) | pIC50
N/C(=N\C(=O)c1nc(Cl)c(N)nc1N)NCc1ccccc1 [BENZAMIL HYDROCHLORIDE] | 6.66
CCCCOc1ccc(CC(=O)NO)cc1 [BUFEXAMAC] | 5.56
CN/C(=N\CCSCc1nc[nH]c1C)NC#N [CIMETIDINE] | < 4.64
C=C[C@H]1CN2CC[C@H]1C[C@@H]2[C@@H](O)c1ccnc2ccccc12 [CINCHONINE] | 8.30
CCC(=O)O[C@]1(C(=O)CCl)[C@@H](C)C[C@H]2[C@@H]3CCC4=CC(=O)C=C[C@]4(C)[C@@]3(F)[C@@H](O)C[C@@]21C [CLOBETASOL PROPIONATE] | 6.10
Clc1ccc(C(OCCN2CCCCC2)c2ccccc2)cc1 (centres undefined) [CLOPERASTINE HYDROCLORIDE] | 5.31
CC[C@H]1CN2CCc3cc(OC)c(OC)cc3[C@@H]2C[C@@H]1C[C@H]1NCCc2cc(OC)c(OC)cc21 [EMETINE DIHYDROCHLORIDE HYDRATE] | 9.00
NC(N)=Nc1nc(CSCC/C(N)=N/S(N)(=O)=O)cs1 [FAMOTIDINE] | < 4.64
NCCc1c[nH]cn1 [HISTAMINE] | 6.18
CCN(CC)CCNc1ccc(CO)c2sc3ccccc3c(=O)c12 [HYCANTHONE] | 5.52
C[C@@H]1C[C@H]2[C@@H]3CCC4=CC(=O)C=C[C@]4(C)[C@@]3(Cl)[C@@H](O)C[C@]2(C)[C@@]1(OC(=O)c1ccco1)C(=O)CCl [MOMETASONE FUROATE] | 5.82
CNC(=C[N+](=O)[O-])NCCSCc1csc(CN(C)C)n1 [NIZATIDINE] | < 4.64
O=c1ccc2ccccc2[nH]1 [OXYQUINOLINE HEMISULFATE] | 5.94
N#Cc1ccc2c(c1)N(CCCN1CCC(O)CC1)c1ccccc1S2 [PERICIAZINE] | 5.18
CCN(CC)CCCC(C)Nc1c2ccc(Cl)cc2nc2ccc(OC)cc12 (centres undefined) [QUINACRINE DIHYDROCHLORIDE] | 9.00
C=C[C@H]1CN2CC[C@H]1C[C@@H]2[C@@H](O)c1ccnc2ccc(OC)cc12 [QUINIDINE SULFATE] | 7.25
C=C[C@H]1CN2CC[C@H]1C[C@H]2[C@H](O)c1ccnc2ccc(OC)cc12 [QUININE SULFATE] | 6.55
CNC(=C[N+](=O)[O-])NCCSCc1ccc(CN(C)C)o1 [RANITIDINE HYDROCHLORIDE] | < 4.64
Cc1ccnc(NS(=O)(=O)c2ccc(N)cc2)n1 [SULFAMERAZINE] | 8.22
CCCc1nc2c(C)cc(-c3nc4ccccc4n3C)cc2n1Cc1ccc(-c2ccccc2C(=O)O)cc1 [TELMISARTAN] | 5.79
C/N=C(/NC#N)NCCSCc1csc(NC(=N)N)n1 [TIOTIDINE] | < 4.64
CC(C)C[C@@H]1NC(=O)[C@H](CCCN)NC(=O)[C@H](C(C)C)NC(=O)[C@H](Cc2ccc(O)cc2)N[C@@H](CCC(=O)O)C(=O)N[C@@H](CC(N)=O)C(=O)[C@@H](Cc2ccccc2)NC(=O)[C@H](Cc2ccccc2)NC(=O)[C@@H]2CCCN2C(=O)[C@@H](Cc2ccccc2)NC1=O [TYROTHRICIN] | 10.30
CC[C@]1(O)C[C@@H]2CN(CCc3c([nH]c4ccccc34)[C@@](C(=O)OC)(c3cc4c(cc3OC)N(C)[C@H]3[C@@](O)(C(=O)OC)[C@H](OC(C)=O)[C@]5(CC)C=CCN6CC[C@]43[C@@H]65)C2)C1 [VINBLASTINE] | 8.70
CC[C@]1(O)C[C@H]2CN(CCc3c([nH]c4ccccc34)[C@@](C(=O)OC)(c3cc4c(cc3OC)N(C=O)[C@H]3[C@@](O)(C(=O)OC)[C@H](OC(C)=O)[C@]5(CC)C=CCN6CC[C@]43[C@@H]65)C2)C1 [VINCRISTINE] | 9.00
c1cc(CN2CCCCC2)cc(OCCCNc2nc3ccccc3s2)c1 [ZOLANTIDINE DIMALATE] | < 4.64

test system: HepG2; assay: Cytotoxicity activity against human HepG2 cells after 24 hrs; format: cell-based; details: HepG2, 24 h

Structure (SMILES) | pIC50
CCNC(=O)N1CCN(CCCC(c2ccc(F)cc2)c2ccc(F)cc2)CC1 [AMPEROZIDE] | 4.02
COc1cccc2c1C(=O)c1c(O)c3c(c(O)c1C2=O)C[C@@](O)(C(=O)CO)C[C@@H]3O[C@H]1C[C@H](N)[C@H](O)[C@H](C)O1 [DOXORUBICIN] | 4.16
c1cc(CN2CCCCC2)cc(OCCCNc2nc3ccccc3s2)c1 [ZOLANTIDINE] | 4.12

test system: Plasmodium falciparum; assay: Antiplasmodial activity against Plasmodium falciparum 3D7 by SYBR Green 1-based fluorescence assay; format: functional, organism-based; details: not given

Structure (SMILES) | pIC50
CC(=O)N(C1=C(N(C)C)C(=O)c2ccccc2C1=O)c1cccc(Br)c1 | 6.89
CC(=O)N(C1=C(N2CCOCC2)C(=O)c2ccccc2C1=O)c1ccccc1 | 5.80
CC(=O)N(C1=C(N(C)C)C(=O)c2ccccc2C1=O)c1cccc(F)c1 | 6.96
CC(=O)N(C1=C(N(C)C)C(=O)c2ccccc2C1=O)c1ccc(F)c(F)c1 | 6.77
CC(=O)N(C1=C(N2CCOCC2)C(=O)c2ccccc2C1=O)c1cccc(Cl)c1 | 5.74
O=C1C(O)=C([C@H]2CC[C@H](c3ccc(Cl)cc3)CC2)C(=O)c2ccccc21 [ATOVAQUONE] | 9.10
